Screens: PubChem, several laboratories
Most compounds without a hit are left out; they make up all but 1.5% or so of the library.
Runt-SMMHC FRET – inhibitors of human RUNX1 Runt domain binding to CBFb-SMMHC. Cerulean-Runt/Venus-CBFb-SMMHC FRET ratio 530/480, 1 h. inhibition, % at 20 µM. 220,000 tested, 0.74% active. AID 1434;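 active = mean inhibition across duplicate retests at 20 µM reaching about 50%, limit read from the data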;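 note: inhibitors lower the FRET ratio by blocking Runt binding to CBFb-SMMHC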
CaV13 FRET inh – Primary screen for inhibitors of IQ motif and Ca2+-dependent inactivation inhibitor domain binding in CACNA1D, Förster resonance energy transfer in living cells, …; HEK cells, CFP/YFP FRET ICDI-IQ, plate reader, 10 min; percent FRET-ratio fall versus neutral wells; inhibition, % at 12.3 µM; 340,000 tested, 0.098% active; AID 743397;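 active = mean replicate inhibition of at least 30% and at least 1% of replicates passing that level; inconclusive = only one of the two criteria is met; inactive = neither criterion is met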
RanGTP-Imp inh – disruptors of Ran-importin-beta complex formation – biochemical, FRET, CFP-Ran, YFP-importin-beta, homogeneous, primary screen. cell-free CFP-Ran/YFP-importin-beta FRET ratio. 300,000 tested, 1.1% active. inhibition, % (no concentration beside the values). AID 2216;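 active = more than half of the replicate wells show a fall in the fluorescence ratio signal beyond about 16%, limit read from the data, passing the limit was not always enough; inconclusive = exactly half of the replicate wells pass the set limit; inactive = fewer than half of replicates pass the limit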
Runt-CBFb FRET – inhibitors of human RUNX1 Runt domain binding to CBFb; 220,000 tested, 0.46% active; AID 1496; Cerulean-Runt/Venus-CBFb FRET ratio 530/480, 1 h; inhibition, % at 20 µM; Q01196+Q13951;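 active = inhibition over about 50% at 20 µM in the single-dose screen, limit read from the data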
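Buffer or medium: Tris pH 7.5 buffer with BSA. Assay system: Cerulean-labeled Runt domain protein. Amount: each fluorescent fusion protein 100 nM. Read-out basis: loss of energy transfer signal. Incubation: 1 h compound exposure, room temperature. Probe or stimulus: Venus-CBFb binding partner, 100 nM. Detection: FRET, excitation 422 nm, emission at 530 and 480 nm.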
Hck Nef HTS – blocks Nef-activated human Hck kinase; P08631; Recombinant Hck-YEEI plus Nef, Z-Lyte FRET kinase assay; inhibition, % at 20 µM; 220,000 tested, 0.68% active; AID 463187;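 active = Hck-Nef kinase inhibition above about 50%, limit read from the data; inactive = inhibition below that limit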
Target sequence (P08631 whole entry, looked up): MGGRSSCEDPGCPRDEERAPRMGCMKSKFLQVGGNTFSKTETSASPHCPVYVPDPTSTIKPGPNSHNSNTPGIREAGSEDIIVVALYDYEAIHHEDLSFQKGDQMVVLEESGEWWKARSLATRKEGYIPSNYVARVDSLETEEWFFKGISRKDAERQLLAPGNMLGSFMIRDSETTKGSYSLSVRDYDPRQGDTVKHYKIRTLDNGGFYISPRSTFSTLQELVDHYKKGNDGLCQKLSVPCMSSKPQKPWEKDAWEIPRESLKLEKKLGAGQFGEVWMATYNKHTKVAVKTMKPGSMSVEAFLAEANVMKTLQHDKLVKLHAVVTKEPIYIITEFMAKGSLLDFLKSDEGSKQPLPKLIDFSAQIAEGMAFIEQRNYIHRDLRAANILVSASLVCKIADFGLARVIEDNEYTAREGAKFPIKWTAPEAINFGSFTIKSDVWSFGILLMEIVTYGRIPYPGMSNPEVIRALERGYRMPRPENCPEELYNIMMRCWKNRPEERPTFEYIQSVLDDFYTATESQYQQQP
Hck Nef conf – confirmation of Hck-Nef kinase inhibitors; shares compounds with Hck Nef HTS; Recombinant Hck-YEEI:Nef, Z-Lyte FRET kinase assay; calls only at 10 µM; 1,300 tested, 28% active; AID 463188;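 active = average inhibition of at least 50%, with Z-scores no higher than 3 in both the phospho-tyrosine peptide and fluorescence counterscreens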
Each line names hits and unclear results; the compound was inactive in the other large screens (follow-up assays come after a bar, where shown).

COc1cccc(/C=N/NC(=O)c2cnn(-c3ccccc3)c2N)c1	Hck Nef HTS 94.2 | Hck Nef conf inactive
CCOC(=O)c1ccc2c(c1)C1C=CCC1C(C(=O)O)N2 (centres undefined)	Hck Nef HTS 59.2 (no result: CaV13 FRET inh, RanGTP-Imp inh) | Hck Nef conf active
CCOC(=O)c1cc2c(=O)n3cccc(C)c3nc2n(CC(C)C)c1=NC(=O)c1ccco1	Runt-SMMHC FRET 88, CaV13 FRET inh 44, RanGTP-Imp inh 164, Hck Nef HTS active | Hck Nef conf inactive
Cc1oc(C)c2c(=O)ccc3c(c12)OC(N)=C(C#N)C3c1ccc(F)cc1 (centres undefined)	none
COC(=O)C[C@H](NC(=O)Cn1cnc2c(SC)nc(N)nc21)C(=O)OC	none (no result: Runt-SMMHC FRET, RanGTP-Imp inh, Runt-CBFb FRET, Hck Nef HTS)
Cc1cc(-c2cccs2)c(C#N)c(=S)[nH]1	none
COc1cccc(-n2c(SCc3cc(=O)oc4cc(O)c(O)cc34)nc3ccccc3c2=O)c1	Runt-CBFb FRET 67.3, Hck Nef HTS 74.1 (not shown: Runt-SMMHC FRET)
Cc1c(Br)c(=O)oc2c(Br)c(O)ccc12	Runt-SMMHC FRET 86, Hck Nef HTS 71 | Hck Nef conf inactive
Cc1nnc(SCC(=O)N2N=C(c3ccc(Cl)cc3)CC2c2ccco2)[nH]c1=O (centres undefined)	Hck Nef HTS 50.4 | Hck Nef conf inactive
CCCCn1c(O)c(/C=C/C=C/C=Nc2ccccc2)sc1=S	none
CCN(CC)c1ccc(-c2nn3c(-c4ccccc4OC)nnc3s2)cc1	Hck Nef HTS 50.7 (no result: CaV13 FRET inh) | Hck Nef conf inactive
CCOC(=O)N1CCc2c(sc3ncn(C)c(=O)c23)C1	none
Cc1nc(C)c(CC(=O)N2CCc3c([nH]c4ccccc34)C2c2ccccn2)s1 (centres undefined)	Hck Nef HTS active | Hck Nef conf inactive
O=C(Nc1cccn2nc(COCCO)nc12)C(c1ccccc1)c1ccccc1	none (no result: Runt-SMMHC FRET, RanGTP-Imp inh, Runt-CBFb FRET, Hck Nef HTS)
Cc1cccn2c(=O)c3cc(C(=O)N4COCC4(C)C)n(Cc4ccccc4)c3nc12	none (no result: Runt-SMMHC FRET, Runt-CBFb FRET, Hck Nef HTS)
CNC(=O)C1CC(=O)N(CCc2ccc(C)cc2)C1 (centres undefined)	RanGTP-Imp inh inconclusive (no result: Runt-SMMHC FRET, Runt-CBFb FRET, Hck Nef HTS)
O=c1c2c3c(sc2[nH]c(=S)n1Cc1ccco1)CCC3	Hck Nef HTS 81 | Hck Nef conf inactive
COCCCn1c(=O)/c(=C\c2ccc(OC(F)F)c(OC)c2)s/c1=C(/C#N)C(N)=O	Runt-SMMHC FRET 81
O=C(Oc1ccc(Nc2ncnc3ccccc23)cc1)c1cccnc1	Hck Nef HTS 85.3 | Hck Nef conf active
O=C(c1cc2ccccc2o1)N1CCN(S(=O)(=O)c2ccc(F)c(F)c2F)CC1	none (no result: Runt-SMMHC FRET, RanGTP-Imp inh, Runt-CBFb FRET, Hck Nef HTS)
CCN1C(=O)/C(=C\c2ccc(-c3ccc([N+](=O)[O-])cc3OC)o2)SC1=Nc1cccc(C(=O)O)c1	Hck Nef HTS 70 | Hck Nef conf inactive
COc1c(-c2ccc(O)cc2)oc2cc(O)cc(O)c2c1=O	Hck Nef HTS 53.3 (no result: CaV13 FRET inh, RanGTP-Imp inh) | Hck Nef conf inactive
Cc1cccn2c(=O)c3cc(C(=O)N4CCN(C(=O)c5ccco5)CC4)n(C)c3nc12	none (no result: CaV13 FRET inh)
CCC1CCCCN1CCCNC(=O)CS(=O)(=O)Cc1nc(-c2cccc(OC)c2)oc1C (centres undefined)	none (no result: Runt-SMMHC FRET, Runt-CBFb FRET, Hck Nef HTS)
COC(=O)Cc1cc(=O)n2[nH]c(SC)nc2n1	RanGTP-Imp inh inconclusive
CC(C)CNC(=O)c1c(N)n(/N=C/c2ccccn2)c2nc3ccccc3nc12	Hck Nef HTS 50.8 | Hck Nef conf inactive
Cc1ccc(C(=O)Nc2cccc(C(F)(F)F)c2)cc1NC(=O)c1cnnc2ccccc12	Hck Nef HTS 73.7 | Hck Nef conf inactive
CCNC(=S)N1CCC(C(=O)c2ccc(F)cc2)CC1	none (no result: Runt-SMMHC FRET, RanGTP-Imp inh, Runt-CBFb FRET, Hck Nef HTS)
Cc1c(C(=O)NCc2ccccc2C(F)(F)F)sc(=O)n1Cc1ccc2c(c1)OCO2	none (no result: Runt-SMMHC FRET, RanGTP-Imp inh, Runt-CBFb FRET, Hck Nef HTS)
S=c1[nH]nc(-c2cc(-c3ccccc3)n[nH]2)n1/N=C/C=C/c1ccco1	Hck Nef HTS 71 | Hck Nef conf inactive
O=C(NC(=S)Nc1ccc(Cc2ccncc2)cc1)c1ccc(F)cc1	Hck Nef HTS 68.2 | Hck Nef conf inactive
